{"source": "paper PMC10120002", "about": "(Proceedings of the National Academy of Sciences of the …, 2023)", "molecular_target": "recombinant Cdk5/p25 complex (Homo sapiens, UniProt Q00535+Q15078)", "sequence (Q00535 whole entry)": "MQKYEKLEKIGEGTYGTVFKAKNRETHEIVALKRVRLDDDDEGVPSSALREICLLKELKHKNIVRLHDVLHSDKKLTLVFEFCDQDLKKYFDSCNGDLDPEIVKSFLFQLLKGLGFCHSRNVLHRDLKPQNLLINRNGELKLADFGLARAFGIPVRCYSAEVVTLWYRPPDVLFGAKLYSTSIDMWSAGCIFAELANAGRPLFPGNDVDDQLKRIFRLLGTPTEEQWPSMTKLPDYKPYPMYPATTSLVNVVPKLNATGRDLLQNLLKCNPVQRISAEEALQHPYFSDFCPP", "sequence (Q15078 99-307 limits assumed)": "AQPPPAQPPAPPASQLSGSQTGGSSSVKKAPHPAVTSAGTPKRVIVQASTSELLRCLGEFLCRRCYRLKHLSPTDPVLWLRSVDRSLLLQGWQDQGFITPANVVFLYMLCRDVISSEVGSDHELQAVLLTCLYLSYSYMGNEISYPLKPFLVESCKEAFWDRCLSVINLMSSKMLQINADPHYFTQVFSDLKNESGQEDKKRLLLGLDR", "assay": "IP-linked Cdk5 kinase assay, recombinant Cdk5/p25, histone H1", "assay_type": "biochemical", "settings": "recombinant Cdk5/p25, overnight incubation, vs solvent control", "method_in_brief": "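Recombinant Cdk5/p25 complex incubated overnight with test peptide or solvent control, then immunoprecipitated with anti-Cdk5 antibody overnight at 4 °C. The immunocomplex was used for a kinase reaction with histone H1 as substrate and ³²P label, resolved on 12% SDS-PAGE, dried, and exposed to film for several hours. ³²P-histone H1 band intensity was quantified, with Coomassie staining as loading check. Six replicates from two independent experiments.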", "note": "Ends that are not written are not given here."}
{"sequence": "ARAFGIPVRCYS [Cdk5i]", "values": [{"measurement": "reduction of histone H1 phosphorylation by Cdk5/p25", "result": "~ 22%"}]}
